Test results published in BindingDB's records for doi:10.1021/jm301749y (University of North Carolina at Chapel Hill, 2013).

Biological target: T1, C-C chemokine receptor type 4 (Homo sapiens, UniProt P51679)
T1 sequence (P51679 whole entry): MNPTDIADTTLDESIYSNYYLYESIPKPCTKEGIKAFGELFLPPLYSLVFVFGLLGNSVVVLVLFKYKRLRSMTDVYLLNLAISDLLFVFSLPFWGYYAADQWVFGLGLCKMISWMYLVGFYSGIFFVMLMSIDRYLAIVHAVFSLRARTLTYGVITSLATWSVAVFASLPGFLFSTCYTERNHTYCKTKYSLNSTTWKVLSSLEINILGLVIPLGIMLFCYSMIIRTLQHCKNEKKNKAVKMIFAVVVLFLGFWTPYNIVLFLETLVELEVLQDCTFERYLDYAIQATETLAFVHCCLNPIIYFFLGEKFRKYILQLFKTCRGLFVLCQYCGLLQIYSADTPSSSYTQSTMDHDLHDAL
Experiment: Inverse agonist activity at CCR4 in human HTLA cells assessed as depression of basal activity incubated for 20 mins by beta arrestin-recruitment mediated luciferase reporter gene assay in absence of CCL22
Method in brief: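 Transfected HTLA β-arrestin2-TEV/tTA-luciferase cells expressing CCR4, in serum-free DMEM, treated with compound dilutions in HBSS/20 mM HEPES pH 7.4 without CCL22 agonist; luciferase luminescence read on day 4; basal signal depression plotted as concentration-response curves.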

IC50: 200 nM
SMILES: CCC(C)n1ncn(-c2ccc(N3CCN(c4ccc(OC[C@H]5CO[C@](Cn6cncn6)(c6ccc(Cl)cc6Cl)O5)cc4)CC3)cc2)c1=O (stereo partly specified) [Oriconazole]
